# Experimental data taken from ChEMBL document CHEMBL2384903, “Highly efficient biocompatible neuroprotectants with dual activity as antioxidants and P2Y receptor agonists” (J Med Chem, 2013).
# Calls of active or inactive are those of the source. No cut-off for these calls is given here.
# What was measured:
# P2Y purinoceptor 1 [1] = biological target: P2Y purinoceptor 1 (Homo sapiens, UniProt P47900); experiment: Agonist activity at human GFP-tagged P2Y1R transfected in human 1321N1 cells assessed as induction of intracellular calcium mobilization by fluorescence assay; assay type: functional, cell-based
# Sequence of P2Y purinoceptor 1 (Homo sapiens, UniProt P47900) (P47900 whole entry): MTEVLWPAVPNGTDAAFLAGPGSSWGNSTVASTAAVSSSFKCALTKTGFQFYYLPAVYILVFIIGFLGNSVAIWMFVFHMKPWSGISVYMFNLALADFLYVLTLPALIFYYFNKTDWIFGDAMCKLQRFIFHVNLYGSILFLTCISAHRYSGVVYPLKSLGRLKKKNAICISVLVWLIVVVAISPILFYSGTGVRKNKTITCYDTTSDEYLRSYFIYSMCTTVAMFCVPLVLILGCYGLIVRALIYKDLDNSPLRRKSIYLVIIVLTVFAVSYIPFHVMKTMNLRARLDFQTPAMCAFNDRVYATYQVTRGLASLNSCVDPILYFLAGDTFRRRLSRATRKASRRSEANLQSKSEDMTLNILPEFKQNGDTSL
# PC-12 [2] = experiment: Antioxidant activity in rat PC12 cells assessed as inhibition of Fe2+-induced ROS production after 1 hr by DCFH-DA staining-based fluorometric analysis; assay type: functional, cell-based
# In short: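 PC12 cells grown in DMEM, seeded 24 h. Loaded with DCFH-DA (ethanol stock diluted 100-fold in PBS) for 20 min, then probe removed. Nucleotides added at final 0.2–200 μM, and oxidation started with FeSO4 at final 0.16 μM. Fluorescence at 485/530 nm read during 1 h at 37 °C. […] Mean ± SD of two experiments.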
# [3] = Antioxidant activity assessed as free radical scavenging activity after 7 mins by ABTS radical cation decolorization assay; assay type: functional
# In short: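 ABTS•+ is made from 7 mM ABTS and 2.45 mM persulfate (final), left in the dark at RT for 12–16 h, then diluted in water pH 7.4 to A734 0.80. It is mixed with compound or Trolox standard (final 0–60 μM), and A734 is read at exactly 7 min. Percent inhibition is plotted against concentration, with solvent blanks. Each run is done at least three times, in triplicate.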
# [4] = Antioxidant activity assessed as inhibiton of Fe2+-induced Fenton reaction-mediated hydroxyl radical formation from H2O2 measured for 150 secs by ESR analysis in presence of DMPO; assay type: functional
# In short: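 Spin-trap ESR run at room temperature, final volume 100 μL. 5–500 μM compound is combined with ammonium iron(II) sulfate (1 mM stock) and Tris pH 7.4. After 30 s mixing, DMPO (100 mM stock) and H2O2 (100 mM stock) are added, with final pH 7.2–7.4. Spectrum is recorded 150 s after H2O2 at 9.76 GHz, 6.35 mW. Mean ± SD of three experiments.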
# P2Y purinoceptor 11 = biological target: T1, P2Y purinoceptor 11 (Homo sapiens, UniProt Q96G91); experiment: Agonist activity at human GFP-tagged P2Y11R transfected in human 1321N1 cells assessed as induction of intracellular calcium mobilization by fluorescence assay; assay type: functional, cell-based
# T1 sequence (Q96G91 whole entry): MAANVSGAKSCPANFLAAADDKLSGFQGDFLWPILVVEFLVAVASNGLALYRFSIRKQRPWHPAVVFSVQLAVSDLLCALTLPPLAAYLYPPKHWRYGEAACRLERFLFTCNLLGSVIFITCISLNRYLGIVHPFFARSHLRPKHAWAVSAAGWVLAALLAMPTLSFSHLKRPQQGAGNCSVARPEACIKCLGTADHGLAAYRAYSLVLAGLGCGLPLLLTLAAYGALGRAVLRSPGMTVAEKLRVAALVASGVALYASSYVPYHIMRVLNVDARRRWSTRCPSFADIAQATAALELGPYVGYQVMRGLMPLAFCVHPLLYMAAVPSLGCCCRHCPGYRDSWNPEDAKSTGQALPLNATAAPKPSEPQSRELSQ
# PC-12 [5] = experiment: Cytotoxicity against rat PC12 cells assessed as cell viability up to 200 uM after 48 hrs by MTT assay; assay type: cell-based; details: pc-12, 48 h
# In short: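 PC12 cells were exposed to compounds at various concentrations up to 200 μM for 48 h, and viability was measured by MTT assay.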
# PC-12 [6] = experiment: Antioxidant activity in rat PC12 cells assessed as inhibition of Fe2+-induced ROS production at 100 uM after 1 hr by DCFH-DA staining-based fluorometric analysis relative to control; assay type: functional; details: PC-12, 1 h
# In short: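 PC12 cells in DMEM were seeded 24 h, loaded 20 min with diluted DCFH-DA and washed. Nucleotides were then added at 0.2−200 μM final. Oxidation was started with FeSO4 at 0.16 μM final and plates were incubated 1 h at 37 °C. DCF fluorescence was read at 485/530 nm, and percent inhibition of ROS was taken against untreated oxidized control.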
# [7] = Metabolic stability in human serum assessed as compound remaining at 0.1 mg after 6 hrs by HPLC analysis; assay type: ADME, cell-free; details: read-out: Stability
# In short: (§1)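 0.1 mg compound in water was mixed with human blood serum and RPMI-1640 medium (1:3 serum:medium) and incubated at 37 °C for 0−24 h. Remaining intact nucleotide was quantified from the change in its HPLC peak integration over time.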
# [8] = Half life in human serum at 0.1 mg after 6 hrs by HPLC analysis; assay type: ADME, cell-free; in short: as §1
# [9] = Neuroprotective activity in rat primary cortical neurons assessed as decrease in FeSO4-induced oxidative stress measured cell vitality at 1 uM after 24 hrs by MTT assay relative to control; assay type: functional, cell-based; set-up: scale not given: the % may be the effect or the level left; details: Cerebral cortex neuron
# In short: (§2)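 Cortical neurons came from 1-day-old rat brain, were trypsin-dissociated and plated on polyornithine. They were grown in serum-free DMEM/F12 with B-27, then Ara-C treated for 48 h. Cells were treated with 0.01−5 μM nucleotide before FeSO4 (3 μM final) for 24 h. MTT 1 mg/mL was applied for 2 h at 37 °C, formazan dissolved in DMSO, absorbance read at 550 nm. Viability was expressed relative to vehicle control, mean ± SD of three independent experiments in triplicate.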
# [10] = Neuroprotective activity in rat primary cortical neurons assessed as decrease in FeSO4-induced oxidative stress measured cell viability after 24 hrs by MTT assay; assay type: functional, cell-based; details: Cerebral cortex neuron; in short: as §2
# [11] = biological target: P2Y purinoceptor 12 (Rattus norvegicus) (UniProt Q9EPX4); experiment: Agonist activity at P2Y12R in rat PC12 cells assessed as decrease in FeSO4-induced ROS formation at 0.04 to 100 uM after 1 hr by DCFH-DA staining-based fluorometric analysis in presence of P2Y12R antagonist 2-MeS-AMP; assay type: cell-based; details: PC-12
# Sequence of P2Y purinoceptor 12 (Rattus norvegicus) (Q9EPX4 whole entry): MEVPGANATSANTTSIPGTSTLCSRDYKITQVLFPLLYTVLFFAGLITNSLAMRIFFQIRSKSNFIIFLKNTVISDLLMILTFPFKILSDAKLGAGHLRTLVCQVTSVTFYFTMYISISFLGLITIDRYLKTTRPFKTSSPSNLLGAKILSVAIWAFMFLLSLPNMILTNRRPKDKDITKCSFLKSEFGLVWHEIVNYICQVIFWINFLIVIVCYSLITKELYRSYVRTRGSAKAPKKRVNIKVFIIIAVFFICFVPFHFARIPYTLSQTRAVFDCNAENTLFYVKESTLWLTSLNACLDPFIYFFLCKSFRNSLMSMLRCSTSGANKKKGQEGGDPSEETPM
# In short: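 PC12 cells seeded 24 h in DMEM, pretreated with 50 μM 2-MeS-AMP for 20 min, then loaded with DCFH-DA (stock 2 mg/mL in ethanol, diluted 100-fold in PBS) for 20 min and washed. Test agent added at 0.04−100 μM final. Oxidation started with FeSO4 at 0.16 μM final. Incubated 1 h at 37 °C, fluorescence read at 485/530 nm. Inhibition of ROS compared with control lacking antagonist.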
# Homo sapiens = species: Homo sapiens; experiment: Selectivity ratio of EC50 for human GFP-tagged P2Y11R to EC50 for human GFP-tagged P2Y1R
# In short: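 1321N1 astrocytoma cells stably expressing human P2Y1-GFP or P2Y11-GFP were loaded with 2 μM fura-2 AM plus 0.02% pluronic acid in HEPES-buffered saline pH 7.4 for 30 min at 37 °C. They were then superfused at 37 °C with graded agonist concentrations. [Ca2+]i was read as the F340/F380 ratio (510 nm emission) in GFP-positive cells, at least 40 cells per point. EC50 came from concentration–response curves, n = 3.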
# [12] = Antioxidant activity assessed as inhibiton of Fe2+-induced Fenton reaction-mediated hydroxyl radical formation from H2O2 relative to trolox; assay type: functional
# In short: (§3)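 Fe(II)-H2O2 hydroxyl radical assay read by ESR with DMPO spin trap. Ammonium iron(II) sulfate (1 mM, stock) was added to 5−500 μM test compound, then 1 mM Tris pH 7.4. After 30 s mixing, DMPO then H2O2 were added. Final pH 7.2−7.4, 100 μL total, room temperature. Spectrum recorded 150 s after H2O2. IC50 given as mean ± SD of three experiments.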
# [13] = Antioxidant activity assessed as inhibiton of Fe2+-induced Fenton reaction-mediated hydroxyl radical formation from H2O2 relative to ATP; assay type: functional; in short: as §3
# P2Y purinoceptor 1 [14] = biological target: P2Y purinoceptor 1 (Rattus norvegicus, UniProt P49651); experiment: Agonist activity at rat brain P2Y1R transfected in HEK293 cells assessed as induction of intracellular calcium mobilization by fluorescence assay; assay type: functional, cell-based
# Sequence of P2Y purinoceptor 1 (Rattus norvegicus, UniProt P49651) (P49651 whole entry): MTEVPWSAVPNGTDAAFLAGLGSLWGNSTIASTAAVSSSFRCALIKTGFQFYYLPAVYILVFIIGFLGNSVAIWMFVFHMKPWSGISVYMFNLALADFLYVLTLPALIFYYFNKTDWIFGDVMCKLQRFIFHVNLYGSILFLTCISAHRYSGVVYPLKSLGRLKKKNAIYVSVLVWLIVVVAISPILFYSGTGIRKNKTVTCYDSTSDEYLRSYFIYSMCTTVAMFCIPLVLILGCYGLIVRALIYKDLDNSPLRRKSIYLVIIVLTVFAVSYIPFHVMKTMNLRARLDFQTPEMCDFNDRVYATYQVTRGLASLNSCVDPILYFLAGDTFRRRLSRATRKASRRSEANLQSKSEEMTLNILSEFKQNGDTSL
# [15] = Rattus norvegicus, PC-12, 1 h, read-out: IC50
SMILES,EC50 (P2Y purinoceptor 1 [1]) [µM],IC50 (PC-12 [2]; [15]) [µM],IC50 [3] [µM],IC50 [4] [µM],EC50 (P2Y purinoceptor 11; read-out: EC50) [µM],also measured
B[P@@](=O)(OC[C@H]1O[C@@H](n2cnc3c(N)ncnc32)[C@H](O)[C@@H]1O)OP(=O)(O)OP(=O)(O)OP(=O)(O)OP(=O)(O)OC[C@H]1O[C@@H](n2cnc3c(N)ncnc32)[C@H](O)[C@@H]1O,0.2,0.4,> 60,59,,EC50 (P2Y purinoceptor 11; 1321-n1): Not Active
O=C(O)CN(CCN(CC(=O)O)CC(=O)O)CC(=O)O [EDETIC ACID],,,,54,,
Nc1ncnc2c1ncn2[C@@H]1O[C@H](COP(=O)(O)OP(=O)(O)OP(=O)(O)OP(=O)(O)OP(=O)(O)OC[C@H]2O[C@@H](n3cnc4c(N)ncnc43)[C@H](O)[C@@H]2O)[C@@H](O)[C@H]1O,0.76,29,> 60,75,,
BP(=O)(OC[C@H]1O[C@@H](n2cnc3c(N)nc(Cl)nc32)[C@H](O)[C@@H]1O)OP(=O)(O)O (stereo not given in full),,,,,,Activity (PC-12 [5]): Non-toxic
Nc1ncnc2c1ncn2[C@@H]1O[C@H](COP(=O)(O)OP(=O)(O)OP(=O)(O)O)[C@@H](O)[C@H]1O [ADENOSINE TRIPHOSPHATE],,,60,> 500,,inhibition at 100 µM (PC-12 [6]): 45%; IC50 (PC-12 [2]; pc-12): Not Active
B[P@@](=O)(OC[C@H]1O[C@@H](n2cnc3c(N)nc(Cl)nc32)[C@H](O)[C@@H]1O)OP(=O)(O)C(Cl)(Cl)P(=O)(O)O,0.15,0.18,24,131,1.4,
[BH3-][P@@](=O)(OC[C@H]1O[C@@H](n2cnc3c(N)ncnc32)[C@H](O)[C@@H]1O)OP(=O)([O-])[O-].[Na+].[Na+].[Na+],0.3,1,26,47,,remaining at 6 h [7]: 56%; EC50 (P2Y purinoceptor 11; 1321-n1): Not Active
B[P@@](=O)(OC[C@H]1O[C@@H](n2cnc3c(N)nc(Cl)nc32)[C@H](O)[C@@H]1O)OP(=O)(O)O,0.007,0.08,40,175,3.68,half-life [8]: 7 h; Activity [9]: < 60%; EC50 [10]: 0.17 µM; Activity [11]: inactive; remaining at 6 h [7]: 53%; Ratio EC50 (Homo sapiens): < 530
B[P@](=O)(OC[C@H]1O[C@@H](n2cnc3c(N)nc(Cl)nc32)[C@H](O)[C@@H]1O)OP(=O)(O)OP(=O)(O)O,2.5,2.6,24,36,,
[BH3-]P(=O)(OC[C@H]1O[C@@H](n2cnc3c(N)ncnc32)[C@H](O)[C@@H]1O)OP(=O)([O-])OP(=O)([O-])OP(=O)([O-])OP(=O)([O-])OC[C@H]1O[C@@H](n2cnc3c(N)ncnc32)[C@H](O)[C@@H]1O.[Na+].[Na+].[Na+].[Na+].[Na+] (stereo not given in full),,,,,,Activity (PC-12 [5]): Non-toxic
B[P@](=O)(OC[C@H]1O[C@@H](n2cnc3c(N)ncnc32)[C@H](O)[C@@H]1O)OP(=O)(O)O,13,1,24,41,2.9,
B[P@](=O)(OC[C@H]1O[C@@H](n2cnc3c(N)ncnc32)[C@H](O)[C@@H]1O)OP(=O)(O)OP(=O)(O)OP(=O)(O)OP(=O)(O)OC[C@H]1O[C@@H](n2cnc3c(N)ncnc32)[C@H](O)[C@@H]1O,3,1.2,> 60,47,,EC50 (P2Y purinoceptor 11; 1321-n1): Not Active
BP(=O)(OP(=O)(O)OP(=O)(O)OC[C@H]1O[C@@H](n2cnc3c(N)ncnc32)[C@H](O)[C@@H]1O)OP(=O)(O)OP(=O)(O)OC[C@H]1O[C@@H](n2cnc3c(N)ncnc32)[C@H](O)[C@@H]1O,1.2,5,61,161,,
Nc1ncnc2c1ncn2[C@@H]1O[C@H](COP(=O)(O)OP(=O)(O)OP(O)(O)=S)[C@@H](O)[C@H]1O,,,,,,fold change (FC) [12]: 20; fold change (FC) [13]: 100
[BH3-]P(=O)(OC[C@H]1O[C@@H](n2cnc3c(N)nc(Cl)nc32)[C@H](O)[C@@H]1O)OP(=O)([O-])C(Cl)(Cl)P(=O)([O-])[O-].[Na+].[Na+].[Na+].[Na+] (stereo not given in full),,,,,,Activity (PC-12 [5]): Non-toxic
Cc1c(C)c2c(c(C)c1O)CCC(C)(C(=O)O)O2 (stereo not given) [TROLOX],,20,18,,,
B[P@](=O)(OC[C@H]1O[C@@H](n2cnc3c(N)nc(Cl)nc32)[C@H](O)[C@@H]1O)OP(=O)(O)O,0.6,0.2,39,120,1,EC50 [10]: 0.4 µM; Ratio EC50 (Homo sapiens): < 530
B[P@](=O)(OC[C@H]1O[C@@H](n2cnc3c(N)nc(Cl)nc32)[C@H](O)[C@@H]1O)OP(=O)(O)C(Cl)(Cl)P(=O)(O)O,0.95,0.19,27,60,0.13,
Nc1ncnc2c1ncn2[C@@H]1O[C@H](COP(=O)(O)OP(=O)(O)O)[C@@H](O)[C@H]1O [ADENOSINE DIPHOSPHATE],0.024,21,30,170,1.7,remaining at 6 h [7]: 32%
CSc1nc(N)c2ncn([C@@H]3O[C@H](COP(=O)(O)OP(=O)(O)O)[C@H](O)[C@H]3OC(=O)c3ccccc3)c2n1,,,,,1.5,
B[P@@](=O)(OC[C@H]1O[C@@H](n2cnc3c(N)nc(Cl)nc32)[C@H](O)[C@@H]1O)OP(=O)(O)OP(=O)(O)O,0.074,1,23,66,,EC50 (P2Y purinoceptor 1 [14]): 0.0045 µM
